Experimental findings from ChEMBL document CHEMBL2040725, “In vitro and in vivo biological evaluation of new 4,5-disubstituted 1,2,3-triazoles as cis-constrained analogs of combretastatin A4” (Eur J Med Chem, 2012) are described below.

Data set [1] can be described thus: Inhibition of tubulin polymerization preincubated for 45 mins before GTP addition measured after 2 hrs by DAPI-based fluorescenct assay. A digest of the protocol:
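Tubulin (97% pure, 1 mg/ml final) in PME buffer (100 mM PIPES, MgSO₄, 2 mM EGTA) with 10 µM DAPI. Compounds from 30 µM in 3-fold decrements, triplicate wells, colchicine as full-inhibition control. 45 min preincubation at room temperature, then 1 mM GTP added and held 2 h at 37 °C. Fluorescence read at ex 360/em 450 nm. Percent inhibition taken relative to colchicine; IC50 = 50% inhibition.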

In another data set the test system is B16. Description: Cytotoxicity against mouse B16 cells assessed as cell viability after 48 hrs by MTT assay. It counts as functional, cell-based. As to conditions: B16, 48 h. A digest of the protocol:
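Murine B16 melanoma cells in DMEM with 10% FBS, 2 mM L-glutamine and antibiotics, 37 °C, 5% CO₂. Incubated 48 h, then MTT read at 562 nm with background subtraction. IC50 from concentration-response curves.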

Data set [2] can be described thus: Antivascular activity against human EAhy926 cells assessed as the minimum concentration required to elicit rounding up of cells after 2 hrs by microscopic analysis. Type of data set: functional, EA.hy 926. A digest of the protocol:
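EAhy 926 cells (HUVEC fused with A549) grown in DMEM with 10% FBS, 2 mM L-glutamine and antibiotics. Top concentration 100 µM, then two-fold serial dilutions. Wells photographed at 100× and 200×. Value = lowest concentration rounding up >15% of cells per field; 1% DMSO control.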

Data set [3] deals with Colon 26. Description: Antitumor activity against mouse Colon 26 cells allografted in BALB/cJRj mouse assessed as reduction in tumor volume at 100 mg/kg, ip administered on days 3-7 and 10-14 post implantation relative to control. Type of data set: functional. Set-up: scale not given: the % may be the effect or the level left. The settings on record: route intraperitoneal. A digest of the protocol: (§1)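 Female BALB/cJRj mice (about 18 g), 5 per group. Colon 26 tumor fragments (30-60 mg) implanted s.c. bilaterally in the axilla on day 0. Dosing i.p. on days 3-7 and 10-14 in saline with 5% DMSO and 5% polysorbate 80, 0.2 ml. Tumors measured daily by caliper, volume = length × width² × 0.5. %T/C = median treated/control, taken when control tumors reached 1500 mm³. T-C growth delay also recorded.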

Data set [4] can be described thus: Toxicity in mouse ip dosed BALB/cJRj mouse allografted with mouse Colon 26 cells compound administered on days 3-7 and 10-14 post implantation relative to control. It counts as organism-based. The settings on record: in vivo. A digest of the protocol: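 Female BALB/cJRj mice (~18 g) with bilateral subcutaneous axillary Colon 26 fragments (30-60 mg) implanted on day 0; 5 mice/group. Daily fresh doses in saline with 5% DMSO and 5% polysorbate 80, given ip on days 3-7 and 10-14; solvent-treated controls. Mice weighed daily and checked for clinical toxicity signs; tumours measured daily by caliper.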

Data set [5] concerns Colon 26. The data set can be described thus: Antitumor activity against mouse Colon 26 cells allografted in BALB/cJRj mouse assessed as tumor growth delay time at 100 mg/kg, ip administered on days 3-7 and 10-14 post implantation relative to control. It counts as functional. The settings on record: route intraperitoneal. A digest of the protocol:
as §1

The next data set concerns EA.hy 926. The data set can be described thus: Antivascular activity against human EAhy926 cells assessed as rounding up of cells at 1 uM after 2 hrs by microscopic analysis. Type of data set: functional, cell-based.
Data set [6] has as its system Colon 26. Description: Antitumor activity against mouse Colon 26 cells allografted in BALB/cJRj mouse assessed as tumor growth delay time at 150 mg/kg, ip administered on days 3-7 and 10-14 post implantation relative to control. Type of data set: functional. The settings on record: route intraperitoneal. A digest of the protocol:
as §1

Data set [7] has as its system Colon 26. Description: Antitumor activity against mouse Colon 26 cells allografted in BALB/cJRj mouse assessed as reduction in tumor volume at 150 mg/kg, ip administered on days 3-7 and 10-14 post implantation relative to control. It counts as functional. Set-up: scale not given: the % may be the effect or the level left. The settings on record: route intraperitoneal. A digest of the protocol:
as §1

Structures are written as SMILES. Calls of active or inactive are those of the source. The calls are words filed in the database; no cut-off is given here.

On to `COc1cc(-c2nn[nH]c2Cc2cc(OC)c(OC)c(OC)c2)ccc1O`, for which the IC50 in data set [1] is above 30 µM; with B16, above 100 µM. In addition, in data set [2], the Activity is above 100 µM.
In the same order, the values of `COc1cc(/C=C(/Cc2cc(OC)c(OC)c(OC)c2)[N+](=O)[O-])ccc1O` are above 30 µM, 2.6 µM and 6.3 µM.
In the same order, the values of `COc1cc(Cc2[nH]nnc2-c2ccc3c(c2)OCO3)cc(OC)c1OC` are above 30 µM, 38 µM and 25 µM.
On to `COc1cc(Cc2[nH]nnc2-c2ccc(Cl)cc2Cl)cc(OC)c1OC`, for which the IC50 was above 30 µM in [1] and 41.7 µM with B16. Also, the Activity in data set [2] was above 100 µM.
In the same order, the values of `COc1ccc(Cc2[nH]nnc2-c2cc(OC)c(OC)c(OC)c2)cc1O` are 1.7 µM, 22.9 µM and 0.6 µM.
In the same order, the values of `COc1cc(/C=C(/Cc2c[nH]c3ccccc23)[N+](=O)[O-])cc(OC)c1OC` are 5.2 µM, 5.5 µM and 1.6 µM.
Taken in the same sequence, the figures for `COc1ccc(/C=C(/Cc2cc(OC)c(OC)c(OC)c2)[N+](=O)[O-])cc1[N+](=O)[O-]` were 8.9 µM, 3.5 µM and 3 µM.
On to `COc1ccc(-c2nn[nH]c2Cc2cc(OC)c(OC)c(OC)c2)cc1[N+](=O)[O-]`, for which the IC50 in [1] is above 30 µM; in the data set on B16, 50.1 µM. The Activity in [2] was determined as 25 µM.
Taken in the same sequence, the figures for `COc1ccc(/C=C(/Cc2cc(OC)c(OC)c(OC)c2)[N+](=O)[O-])cc1F` were 1.6 µM, 2.9 µM and 0.8 µM.
Taken in the same sequence, the figures for `COc1cc(-c2nn[nH]c2Cc2c[nH]c3ccccc23)cc(OC)c1OC` were above 30 µM, 10.7 µM and 50 µM.
Taken in the same sequence, the figures for `COc1ccc(/C=C\c2cc(OC)c(OC)c(OC)c2)cc1O` [COMBRETASTATIN A4] were 0.3 µM, 0.003 µM and 0.006 µM.
Regarding `COc1ccc(-c2nn[nH]c2Cc2cc(OC)c(OC)c(OC)c2)cc1N`, the 50% inhibitory concentration (IC50) in [1] stood at 1.8 µM; with B16, 14.8 µM. For the same compound, in data set [2], the Activity was 0.2 µM.
For `COc1ccc(-c2nn[nH]c2Cc2cc(OC)c(OC)c(OC)c2)cc1O`, the Activity is 60% with Colon 26 [3] and 0.13 µM in data set [2]. The MTD in data set [4] came to 100 mg/kg. In addition, the Time with Colon 26 [5] worked out at 2.7 days. Besides, the IC50 was 1.2 µM in data set [1] and 1.6 µM in the data set on B16. Moreover, the outcome with EA.hy 926 was Active.
`COc1cc(C/C(=C/c2ccc3c(c2)OCO3)[N+](=O)[O-])cc(OC)c1OC`: the IC50 came out at 10.5 µM in [1] and 3 µM with B16. Also, the Activity in data set [2] was 0.4 µM.
Taken in the same sequence, the figures for `COc1cc(C/C(=C/c2ccc(Cl)c(Cl)c2)[N+](=O)[O-])cc(OC)c1OC` were 15.5 µM, 4.6 µM and 3.1 µM.
Taken in the same sequence, the figures for `COc1ccc(C/C(=C/c2cc(OC)c(OC)c(OC)c2)[N+](=O)[O-])cc1O` were 0.9 µM, 2.9 µM and 0.6 µM.
Taken in the same sequence, the figures for `COc1cc(/C=C(/Cc2cc(OC)c(OC)c(OC)c2)[N+](=O)[O-])cc(OC)c1O` were 23.4 µM, 3.2 µM and 12.5 µM.
Consider `COc1cc(/C=C(/Cc2cc(OC)c(OC)c(OC)c2)[N+](=O)[O-])cc(OC)c1OC`, for which the values for the IC50 (in [1]; with B16) were 22.4 µM and 3.3 µM, respectively. In [2], the Activity came out at 6.3 µM.
Compound `COc1ccc(/C=C(/Cc2cc(OC)c(OC)c(OC)c2)[N+](=O)[O-])cc1O` had an MTD in data set [4] of 150 mg/kg. Besides, the values for the IC50 (in data set [1]; in the data set on B16) were 0.9 µM and 4 µM, respectively. Further, the Time with Colon 26 [6] was 2 days. The Activity in the data set with Colon 26 [7] turned out to be 52%; in data set [2], 0.2 µM.
As for `COc1cc(C/C(=C/c2ccc(Cl)cc2Cl)[N+](=O)[O-])cc(OC)c1OC`, the IC50 amounted to 21.9 µM in data set [1] and 2.6 µM in the data set on B16. Besides, the Activity in data set [2] was determined as 3.1 µM.
Taken in the same sequence, the figures for `COc1ccc(-c2nn[nH]c2Cc2cc(OC)c(OC)c(OC)c2)cc1F` were 12 µM, 31 µM and 2.5 µM.
